Drawing on ChEMBL document CHEMBL4513216, “Probing the Open Global Health Chemical Diversity Library for Multistage-Active Starting Points for Next-Generation Antimalarials” (ACS Infect Dis, 2020), this text covers cytotoxicity for 40 molecules.

Structures are written as SMILES.

The nature of the data set: Toxicity liver stage against HepG2, at 10uM. The format is cell-based. The arrangement: test concentration 10 uM, cell line HepG2-A16-CD81EGFP. The note with it: human, HepG2-A16-CD81EGFP cells; read-out: INHIBITION
The procedure, abridged: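 Uninfected HepG2-A16-CD81EGFP cells, 3 × 10^3 per well, 1536-well, plated on prespotted compound at 10 μM final, parasite-free screening media added to match infected plates; puromycin 10 μM positive, DMSO 0.5% negative; run in parallel with 48 h PbLuc assay at 37 °C, 5% CO2; viability by CellTiter-Glo luminescence, normalized to controls.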
For the molecule `Cc1oc(-c2nc(C#N)c(N(C)C)o2)cc1S(=O)(=O)N1CCCCCC1`, the cytotoxicity at 10 µM is -13.9%. `CC(C)NC(=O)Cn1cc(-c2ccccc2)ncc1=O`: the cytotoxicity at 10 µM is -9.87%. Turning to `COc1cccc(NC(=O)NCc2cnn(C)c2)c1`, the cytotoxicity at 10 µM is -1.59%. As for `Cc1cc(C(=O)NCc2c(C)nn(C)c2C)nc(N2CCOCC2)n1`, the figure is 0.0436%. For the molecule `CCn1nc(C)c(CN2CCC(c3ccn[nH]3)C2)c1C` (stereo not given), the cytotoxicity at 10 µM is -0.125%. Turning to `Cc1c(CN2CCCC2c2cncc(CN3CCCC3)n2)cnn1C` (stereo not given), the cytotoxicity at 10 µM was -1.15%. In the case of `Cn1ccnc1C(O)c1ccccc1N1CCN(CC2CCCC2)CC1` (stereo not given), the cytotoxicity at 10 µM was determined as 0.135%. In the case of `C=Cn1ncc(CN2C[C@@H]3C[C@@H](O)CN3C[C@H]2Cc2ccccc2)c1C` it was 4.08%. In the case of `Cc1cc(-c2ccccc2C(=O)O)nc(C2CCCN(C(C)C)C2)n1` (stereo not given) it was -4.47%; in that of `CC(c1cccnc1)N(C)S(C)(=O)=O` (stereo not given), -5.21%. With `COc1ccccc1C(=O)NCc1n[nH]c(C)n1`, the cytotoxicity at 10 µM is -0.519%.

Regarding `CCc1oc(C(=O)N[C@@H]2c3ccccc3C[C@@H]2O)cc1C`, the cytotoxicity at 10 µM was 0.243%. For `NC(=O)CN(CC(=O)NCCc1c(F)cccc1F)C1CCCC1`, the cytotoxicity at 10 µM is -8.02%. As for `Cc1cccc(NCCOc2cccc(C#N)c2)c1C(N)=O`, the cytotoxicity at 10 µM was -3.59%. Regarding `CC(=O)N(c1ccc(C)cc1)c1nc(CN2CCCC(C)C2)cs1` (stereo not given), the cytotoxicity at 10 µM was -6.71%. As for `COCCNc1ccc(CNC(=O)C2COc3ccccc32)cc1` (stereo not given), the cytotoxicity at 10 µM is -13.9%. Consider `Cc1nccn1CCCNc1nccnc1C#N`, for which the cytotoxicity at 10 µM was -7.21%. For the molecule `O=C(NCCO)Nc1cccc(Cl)c1SC(F)F`, the cytotoxicity at 10 µM was 5.98%. As to `CN(C)c1nccc(NCc2cc(-c3ccco3)n[nH]2)n1`, the cytotoxicity at 10 µM came out at 2.27%.

As for `CSCC(=O)N(C)Cc1cnn(-c2ccc(F)cc2)c1`, the cytotoxicity at 10 µM was -13.4%.

In the case of `CCC(C(=O)N1CCN(S(=O)(=O)N2CCCC2)CC1)n1cccn1` (stereo not given), the cytotoxicity at 10 µM was -8.56%.

Take `COc1ccnc(CN2CC(=O)N(c3ccc(C)cc3)CC2C)c1OC` (stereo not given): the cytotoxicity at 10 µM is -10.8%. Regarding `CCN(Cc1ccc(C)o1)C(=O)C(C)n1ccnc1C(C)C` (stereo not given), the cytotoxicity at 10 µM worked out at 7.66%. `CC(C)(C)c1nc(CN2CCC3(CCCO3)CCC2=O)no1` (stereo not given): the cytotoxicity at 10 µM was -4.57%.

On to `CCS(=O)(=O)c1ncc(CN2CCCC2)n1CCc1ccccc1`, for which the cytotoxicity at 10 µM is 5.35%. As for `Cc1cc(C(=O)N2C[C@H](c3ccccc3)[C@@H](N)C2)c2ccc(F)cc2n1`, the cytotoxicity at 10 µM is 3.96%. As for `COc1ccc([C@@H]2CN(C(=O)CCCc3cn[nH]c3)C[C@H]2N(C)C)cc1`, the cytotoxicity at 10 µM is -2.31%. As for `CCS(=O)(=O)N1CCCC(c2nccn2Cc2cccnc2)C1` (stereo not given), the cytotoxicity at 10 µM was -2.78%. As for `CCN1CCC(CC(=O)NCCc2nc(C)c(Cl)s2)CC1`, the figure is -7.43%; as for `CCC[C@H]1CN(CCS(C)(=O)=O)C[C@@H]1NC(=O)c1cc[nH]n1`, 2.75%.

For the molecule `CCCn1ncc(CN(Cc2ccsc2)Cc2ccco2)c1C`, the cytotoxicity at 10 µM was determined as 9.27%.

For `CC(C)C1CN(c2ncccn2)CCC(=O)N1Cc1ccc(F)cc1` (stereo not given), the cytotoxicity at 10 µM was determined as 1.76%. Take `Cn1cc(CNc2ncnc3c2CCN(Cc2ccsc2)CC3)cn1`: the cytotoxicity at 10 µM worked out at 15.5%.

Regarding `CSCCC(NC(=O)c1nc(SC)ncc1Cl)C(=O)O` (stereo not given), the cytotoxicity at 10 µM was -8.77%. For the molecule `CC(Cn1ccnc1)NC(=O)N1CCN(Cc2ccncc2)CC1` (stereo not given), the cytotoxicity at 10 µM is -4.1%.

On to `COc1ccc(CC(=O)N2CCCC(c3nncn3C)C2)cc1` (stereo not given), for which the cytotoxicity at 10 µM was -7.47%. For the molecule `O=C(c1ccccc1OCC1CC1)N1CCCC1Cn1cccn1` (stereo not given), the cytotoxicity at 10 µM is -6.77%.

Turning to `CC(CNCc1ccc(Br)cc1)Oc1ccccn1` (stereo not given), the cytotoxicity at 10 µM stood at 5.36%. On to `CN(C)CCOCC1CN(CC2CCOCC2)Cc2nnn(C)c21` (stereo not given), for which the cytotoxicity at 10 µM amounted to 3.01%. As to `O=C(N1CCCO1)[C@@]12CCO[C@@H]1CCN(C1CCCCC1)C2`, the cytotoxicity at 10 µM is -5.23%.
